Source: ChEMBL document CHEMBL1150329, “The discovery of fused pyrrole carboxylic acids as novel, potent D-amino acid oxidase (DAO) inhibitors” (Bioorg Med Chem Lett, 2008)
Activity calls are given as the source filed them. The calls are words filed in the database; no cut-off is given here.

Experiments:
D-amino-acid oxidase = D-amino-acid oxidase (Homo sapiens, UniProt P14920); experiment: Inhibition of human DAO
D-aspartate oxidase = biological target: T1, D-aspartate oxidase (Homo sapiens, UniProt Q99489); experiment: Inhibition of human DDO
T1 sequence (Q99489 whole entry): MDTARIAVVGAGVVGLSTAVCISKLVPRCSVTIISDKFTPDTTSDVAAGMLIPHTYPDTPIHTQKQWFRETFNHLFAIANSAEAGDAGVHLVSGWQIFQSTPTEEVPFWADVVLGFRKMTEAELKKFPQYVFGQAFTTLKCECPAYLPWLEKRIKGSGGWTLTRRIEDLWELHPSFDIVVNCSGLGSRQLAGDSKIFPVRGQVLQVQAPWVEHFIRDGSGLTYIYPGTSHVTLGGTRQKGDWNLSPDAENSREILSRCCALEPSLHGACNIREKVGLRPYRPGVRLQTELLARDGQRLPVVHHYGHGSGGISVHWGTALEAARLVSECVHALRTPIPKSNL

Cytochrome P450 3A4 = Cytochrome P450 3A4 (Homo sapiens, UniProt P08684); experiment: Inhibition of CYP3A4; format: ADME
Chain of Cytochrome P450 3A4 (P08684 whole entry): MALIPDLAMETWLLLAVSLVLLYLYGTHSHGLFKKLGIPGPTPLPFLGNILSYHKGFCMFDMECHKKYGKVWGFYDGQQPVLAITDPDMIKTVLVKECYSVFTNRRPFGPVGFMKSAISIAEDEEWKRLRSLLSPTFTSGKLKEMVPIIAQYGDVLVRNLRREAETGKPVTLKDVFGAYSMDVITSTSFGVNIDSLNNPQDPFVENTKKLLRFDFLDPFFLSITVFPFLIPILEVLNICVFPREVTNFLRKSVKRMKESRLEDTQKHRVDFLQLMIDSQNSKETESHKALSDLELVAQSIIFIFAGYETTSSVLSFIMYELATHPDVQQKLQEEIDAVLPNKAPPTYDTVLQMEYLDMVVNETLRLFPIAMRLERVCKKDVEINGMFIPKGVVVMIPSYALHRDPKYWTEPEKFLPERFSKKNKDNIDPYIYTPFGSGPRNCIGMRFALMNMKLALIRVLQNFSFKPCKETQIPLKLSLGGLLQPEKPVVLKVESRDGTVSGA

Cytochrome P450 2D6 = Cytochrome P450 2D6 (Homo sapiens, UniProt P10635); experiment: Inhibition of CYP2D6; format: ADME
Chain of Cytochrome P450 2D6 (P10635 whole entry): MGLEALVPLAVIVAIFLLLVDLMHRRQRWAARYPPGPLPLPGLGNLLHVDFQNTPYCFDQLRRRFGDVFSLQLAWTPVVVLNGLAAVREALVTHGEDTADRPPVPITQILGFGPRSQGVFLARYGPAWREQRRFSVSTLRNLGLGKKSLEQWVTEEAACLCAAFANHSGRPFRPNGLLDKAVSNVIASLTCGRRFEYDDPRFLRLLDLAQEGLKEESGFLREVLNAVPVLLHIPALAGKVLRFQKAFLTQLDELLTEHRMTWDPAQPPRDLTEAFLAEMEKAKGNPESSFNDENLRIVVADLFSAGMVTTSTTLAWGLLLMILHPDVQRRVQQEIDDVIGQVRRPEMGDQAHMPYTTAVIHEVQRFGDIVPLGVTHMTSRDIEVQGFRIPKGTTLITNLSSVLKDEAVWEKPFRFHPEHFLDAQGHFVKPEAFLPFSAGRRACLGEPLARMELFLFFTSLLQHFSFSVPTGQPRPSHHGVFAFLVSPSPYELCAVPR

[1] = Inhibition of CYP3C9; format: ADME
Rattus norvegicus [2] = experiment: Ex vivo inhibition of DAO in ip dosed rat kidney; format: functional, organism-based
Summary of the method: (§1)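 Rats were given 25, 75 or 150 mg/kg ip. DAO enzyme activity was measured ex vivo in kidney and cerebellum at 1, 2 and 4 h after dosing and compared with vehicle-dosed rats. Time and treatment effects were tested by two-way ANOVA, with Bonferroni post tests for individual dose-versus-vehicle comparisons.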

Rattus norvegicus [3] = experiment: Ex vivo inhibition of DAO in ip dosed rat cerebellum; format: functional, organism-based; summary of the method: as §1
Rattus norvegicus [4] = experiment: Ex vivo inhibition of DAO in rat cerebellum at 25 mg/kg, ip after 1 hr; format: functional, organism-based; set-up: dose 25 mg/kg; summary of the method: as §1

Chain of D-amino-acid oxidase (P14920 whole entry): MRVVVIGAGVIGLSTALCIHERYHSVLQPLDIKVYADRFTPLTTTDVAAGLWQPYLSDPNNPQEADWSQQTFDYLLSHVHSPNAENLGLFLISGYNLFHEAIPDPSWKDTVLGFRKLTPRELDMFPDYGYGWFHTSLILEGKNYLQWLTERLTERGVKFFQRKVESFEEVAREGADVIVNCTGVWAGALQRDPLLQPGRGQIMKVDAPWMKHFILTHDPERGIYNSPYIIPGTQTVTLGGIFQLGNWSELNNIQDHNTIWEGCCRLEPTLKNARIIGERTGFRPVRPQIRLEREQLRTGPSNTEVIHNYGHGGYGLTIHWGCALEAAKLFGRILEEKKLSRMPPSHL

| SMILES | IC50 (D-amino-acid oxidase) [µM] | further results |
| --- | --- | --- |
| O=C(O)c1cc2sc(Cl)cc2[nH]1 | > 5 | – |
| O=C(O)c1cc2occ(CO)c2[nH]1 | > 5 | – |
| O=C(O)c1cc2oc(-c3ccc(Cl)cc3)cc2[nH]1 | > 5 | – |
| O=C(O)c1cc2occc2[nH]1 | – | IC50 (D-aspartate oxidase): > 5 µM; IC50 (Cytochrome P450 3A4): > 10 µM; IC50 (Cytochrome P450 2D6): > 10 µM; IC50 [1]: > 10 µM; Activity (Rattus norvegicus [2]): Active; Activity (Rattus norvegicus [3]): Active; Activity (Rattus norvegicus [4]): inactive |
| O=C(O)c1cc2[nH]ncc2[nH]1 | > 5 | – |
| Oc1noc2cc(Cl)ccc12 | – | IC50 (D-aspartate oxidase): > 5 µM |
| O=C(O)c1ccc[nH]1 | > 5 | – |
| O=C(O)c1cc2occ(-c3cccnc3)c2[nH]1 | > 5 | – |
| O=C(O)c1cc2oc(-c3ccccc3)cc2[nH]1 | > 5 | – |
| O=C(O)c1cc2oc(-c3cccc(Cl)c3)cc2[nH]1 | > 5 | – |
| O=C(O)c1cc2occ(-c3cccc(Cl)c3)c2[nH]1 | > 5 | – |
| O=C(O)c1cc2occ(-c3ccc(Cl)cc3)c2[nH]1 | > 5 | – |
| O=C(O)c1cc2oc(-c3ccc(Cl)cc3Cl)cc2[nH]1 | > 5 | – |
| Cc1oc2cc(C(=O)O)[nH]c2c1C | > 5 | – |
| O=C(O)c1cc2oc(Cl)cc2[nH]1 | > 5 | – |

Second part, led by results:

| IC50 (D-amino-acid oxidase) [µM] | SMILES | further results |
| --- | --- | --- |
| > 5 | O=C(O)c1cc2ocnc2[nH]1 | – |
| 0.516 | O=C(O)c1cc2scnc2[nH]1 | – |
| 1.15 | N#Cc1csc2cc(C(=O)O)[nH]c12 | – |
| 0.343 | O=C(O)c1cc(Cl)c(Cl)o1 | IC50 (D-aspartate oxidase): > 5 µM |
| 0.245 | O=C(O)c1cc2sccc2[nH]1 | IC50 (Cytochrome P450 3A4): > 10 µM; IC50 (Cytochrome P450 2D6): > 10 µM; IC50 [1]: > 10 µM |
| 1.43 | O=C(O)c1cc2occ(Cl)c2[nH]1 | – |
| 4.2 | O=C(O)c1cc2ncsc2[nH]1 | – |
| 0.745 | O=C(O)c1cc2ccccc2[nH]1 [INDOLE-2-CARBOXYLIC ACID] | IC50 (D-aspartate oxidase): > 5 µM |
| 0.269 | O=C(O)c1cc2ccsc2[nH]1 | – |
